# Test results as given in ChEMBL document CHEMBL1123240 (J Med Chem, 1986).
# pIC50: −log10 of the molar value.
# What was measured:
# [1] = species on record: Rattus norvegicus; test: Compound was tested for inhibition of hippocampal excitatory neurotransmission in schaffer collateral -CA1 pyramidal cells.; format: functional
# In short: (§1)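 Transverse hippocampal slices, 450 μm, from 30–90-day-old male Holtzman rats. Held at 30 °C, submerged in stirred medium (10 mM glucose, 124 mM NaCl, 3.3 mM KCl, 2.4 mM MgSO4, 2.5 mM CaCl2, 1.2 mM KH2PO4, 26 mM NaHCO3; 95:5 O2/CO2, pH 7.4). Evoked synaptic field potentials recorded extracellularly; CA1 electrodes in stratum radiatum. Drug started at threshold and doubled every 4 min. IC50 from fraction of uninhibited response versus log concentration.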
# [2] = species on record: Rattus norvegicus; test: Compound was evaluated for its ability to displace [3H]APB from rat brain synaptic plasma membrane preparations
# [3] = species on record: Rattus norvegicus; test: Compound was tested for inhibition of Medial perforant path(MPP) neurotransmission in hippocampus.; format: functional
# [4] = species on record: Rattus norvegicus; test: Compound was tested for inhibition of Lateral perforant path(LPP) neurotransmission in hippocampus; format: functional; in short: as §1
# [5] = species on record: Rattus norvegicus; test: Hill coefficient value of compound was evaluated for [3H]-APB binding to rat brain synaptic plasma
# In short: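 Rat forebrain synaptic plasma membranes (Holtzman rats, 30–90 days; sucrose gradient, 1.0–1.3 M interface; 3–5 mg protein/mL stock). Membranes ≤200 μg/mL preincubated 5 min at 33 °C, then 1 h at 33 °C. Final: 50 mM HEPES pH 7.4, 10 mM CaCl2, 100 nM DL-[3H]APB, displacer up to 1 mM. Separation by centrifugation, scintillation counting. Nonspecific binding with 1 mM unlabeled ligand. Triplicates on ≥3 membrane preparations.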
# [6] = Ratio of IC50 of Medial perforant path(MPP) to IC50 of Lateral perforant path(LPP); format: functional
# In short: (§2)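 Ratio of IC50 values. For line 8, LPP IC50 from slice recording over [3H]APB binding IC50. Each IC50 is a weighted mean of IC50s calculated for each experimental point, or for steep agonist-like curves is read directly from the log concentration–response curve.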
# [7] = species on record: Rattus norvegicus; test: Compound was tested for inhibition of Medial perforant path(MPP) neurotransmission in hippocampus; format: functional
# [8] = species on record: Rattus norvegicus; test: Compound was tested for inhibition of hippocampal excitatory neurotransmission in schaffer collateral -CA1 pyramidal cells; format: functional; in short: as §1
# [9] = Ratio of IC50 of Lateral perforant path(LPP) to IC50 of [3H]- binding; format: tissue-based; in short: as §2
SMILES,pIC50 [1],pIC50 [2],pIC50 [3],pIC50 [4],nH [5],Ratio [6],pIC50 [7],pIC50 [8],Ratio [9]
N[C@@H](CCP(=O)(O)O)C(=O)O,2.60,5.82,4.35,5.60,0.8,18,,,
N[C@@]1(C(=O)O)CC[C@@H](P(=O)(O)O)C1,,4.10,,3.89,1,,2.73,< 2.00,
N[C@@]1(C(=O)O)CCC[C@@H](P(=O)(O)O)C1,,3.12,,2.24,,1.7,2.00,2.02,7.7
N[C@@]1(C(=O)O)CC[C@H](P(=O)(O)O)C1,,5.33,,3.02,1,2.5,2.62,2.42,
N[C@@]1(C(=O)O)CCC[C@H](P(=O)(O)O)C1,,3.08,,2.51,,2.4,2.14,2.09,3.7
